The record followed here is ChEMBL document CHEMBL2169850, “3,6-bis(3-alkylguanidino)acridines as DNA-intercalating antitumor agents” (Eur J Med Chem, 2012).

Calls of active or inactive are those of the source. The calls are words filed in the database; no cut-off is given here.

Data set [1] relates to HL-60. The data set is described as follows: Drug uptake in human HL60 cells with normal morphology at 50 uM incubated for 18 hrs by fluorescence microscopy. It is filed as ADME, cell-based. The following applies: hl-60, 18 h. Put shortly:
(§1)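 HL-60 cells were treated with 50 µM compound for 18 h, washed with PBS, resuspended in HBSS and mounted as native slides. Cells were imaged by inverted fluorescence microscopy at 40×, with excitation 360/40 and emission 470/40. The fluorescence channel was merged with brightfield images.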

In data set [2] the test system is HL-60. The data set is described as follows: Drug uptake in human HL60 cells with necrotic morphology at 50 uM incubated for 18 hrs by fluorescence microscopy. It is filed as ADME, cell-based. The note with it: hl-60, 18 h. Put shortly: as §1
The test system of data set [3] is HL-60. The data set is described as follows: Induction of apoptosis in human HL60 cells at 5 to 25 uM incubated for 24 hrs by AnnexinV/propidium iodide staining method. The data set is classed as functional, cell-based. Put shortly:
(§2)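 HL-60 cells (1.5 × 10^5) were treated at 5–25 µM for 24, 48 or 72 h and harvested. They were stained with Annexin V-FITC for 10 min in HEPES/CaCl2/NaCl binding buffer, washed, briefly stained with PI (1 mg/mL) and analysed by flow cytometry for apoptosis and necrosis. Mean ± SD, n ≥ 3.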

Data set [4] concerns HL-60. The data set can be described thus: Antiproliferative activity against human HL60 cells assessed as cell number at 25 uM incubated for 72 hrs by Coulter counting method. The data set is classed as functional. Put shortly:
(§3)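 HL-60 cells in RPMI with 10% heat-inactivated FCS, antibiotics and amphotericin, 37 °C, 5% CO2, seeded in 60 mm dishes. Compound added at 5, 15 or 25 µM for 24, 48 or 72 h. Absolute cell counts taken by Coulter counter and expressed as percentage of untreated control. Mean ± SD of at least three independent experiments; one-way ANOVA with Tukey test, p < 0.05.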

For data set [5], the system named is HL-60. The data set can be described thus: Antiproliferative activity against human HL60 cells assessed as cell number at 15 uM incubated for 72 hrs by Coulter counting method. The data set is classed as functional. Put shortly:
as §3

Data set [6] has as its system HL-60. The data set is described as follows: Antiproliferative activity against human HL60 cells assessed as cell number at 5 uM incubated for 72 hrs by Coulter counting method. The data set is classed as functional. Put shortly: as §3
Data set [7] concerns HL-60. The data set is described as follows: Antiproliferative activity against human HL60 cells assessed as cell number at 15 uM incubated for 48 hrs by Coulter counting method. The data set is classed as functional. Put shortly:
as §3

Data set [8] relates to HL-60. The data set is described as follows: Antiproliferative activity against human HL60 cells assessed as cell number at 25 uM incubated for 48 hrs by Coulter counting method. The data set is classed as functional. Put shortly:
as §3

Data set [9] concerns HL-60. The data set is described as follows: Antiproliferative activity against human HL60 cells assessed as cell number at 5 uM incubated for 48 hrs by Coulter counting method. The data set is classed as functional. Put shortly: as §3
In data set [10] the test system is HL-60. The data set is described as follows: Antiproliferative activity against human HL60 cells assessed as cell number at 15 uM incubated for 24 hrs by Coulter counting method. It is filed as functional. Put shortly:
as §3

Data set [11] has as its system HL-60. The data set can be described thus: Antiproliferative activity against human HL60 cells assessed as cell number at 25 uM incubated for 24 hrs by Coulter counting method. It is filed as functional. Put shortly: as §3
Data set [12] has as its system HL-60. The data set can be described thus: Antiproliferative activity against human HL60 cells assessed as cell number at 5 uM incubated for 24 hrs by Coulter counting method. The data set is classed as functional. Put shortly:
as §3

The target of data set [13] is T1, DNA topoisomerase 1 (Homo sapiens) (UniProt P11387).
T1 sequence (whole entry): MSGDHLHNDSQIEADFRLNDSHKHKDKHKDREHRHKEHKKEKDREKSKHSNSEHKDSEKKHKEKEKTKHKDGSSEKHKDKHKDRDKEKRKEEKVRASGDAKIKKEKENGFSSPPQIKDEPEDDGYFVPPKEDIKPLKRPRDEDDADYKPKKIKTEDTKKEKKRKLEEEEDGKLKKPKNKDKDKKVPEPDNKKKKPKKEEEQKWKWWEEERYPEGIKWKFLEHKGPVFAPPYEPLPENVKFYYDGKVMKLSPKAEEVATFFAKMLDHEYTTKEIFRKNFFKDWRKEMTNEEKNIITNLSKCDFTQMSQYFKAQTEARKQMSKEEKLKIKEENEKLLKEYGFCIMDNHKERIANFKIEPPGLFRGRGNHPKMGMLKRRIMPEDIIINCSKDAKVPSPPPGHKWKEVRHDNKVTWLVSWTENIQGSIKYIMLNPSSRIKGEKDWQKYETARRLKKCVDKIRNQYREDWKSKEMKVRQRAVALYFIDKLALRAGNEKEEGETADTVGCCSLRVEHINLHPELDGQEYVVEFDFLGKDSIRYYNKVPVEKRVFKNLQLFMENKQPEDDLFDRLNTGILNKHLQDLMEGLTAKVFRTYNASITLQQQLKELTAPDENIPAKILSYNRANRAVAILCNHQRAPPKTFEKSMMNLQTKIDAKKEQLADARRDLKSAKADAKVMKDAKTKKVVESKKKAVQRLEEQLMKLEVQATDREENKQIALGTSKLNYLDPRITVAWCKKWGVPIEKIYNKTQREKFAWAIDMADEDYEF
The data set can be described thus: Inhibition of human topoisomerase 1 assessed as reduction in pBR322 DNA relaxation of relaxation at 5 uM by DNA unwinding assay.

Data set [14] deals with T1, DNA topoisomerase 1 (Homo sapiens). The data set is described as follows: Inhibition of human topoisomerase 1 assessed as reduction in pBR322 DNA relaxation of relaxation at 60 uM by DNA unwinding assay.
Data set [15] has as its system Nucleic Acid. The data set can be described thus: Binding affinity to Escherichia coli pUC19 DNA assessed as reduction in DNA mobility to 5 to 80 uM by EMSA. It is filed as nucleic-acid assay. Put shortly:
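Supercoiled pUC19 plasmid incubated with compound at 5, 20, 40, 60 or 80 µM. Native agarose gel electrophoresis run with no ethidium bromide in the gel; band mobility was then read.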
On the technique in general: In EMSA bound probe runs differently from free probe, usually more slowly.

In data set [16] the test system is Nucleic Acid. The data set is described as follows: Binding affinity to calf thymus DNA increase in DNA viscosity at 12 to 60 uM by viscosimetric titration assay. It is filed as nucleic-acid assay. The following applies: Bos taurus. Put shortly: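 Relative viscosity of ctDNA (3.11 × 10^-8 M) with compound at 12–60 × 10^-6 M was measured by automated microviscometry in a 1.6 mm capillary at 25 °C, in 10 mM Tris, pH 7.4. Solution density was also measured.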

The subject of data set [17] is Nucleic Acid. The data set is described as follows: Binding affinity to calf thymus DNA at 6.5 uM by CD spectroscopy. It is filed as nucleic-acid assay. The note with it: Bos taurus. Put shortly:
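CD spectra were recorded in 1 mm quartz cuvettes in 0.01 M Tris, pH 7.4, with 6.52 µM compound and ctDNA. Each spectrum is the mean of three scans after buffer background subtraction.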

The test system of data set [18] is Nucleic Acid. The data set is described as follows: Binding affinity to calf thymus DNA by spectrofluorimetric titration assay. It is filed as nucleic-acid assay. The note with it: Bos taurus. Put shortly:
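Fluorescence titration at 25 °C in 0.01 M Tris, pH 7.4. Compound (9.58 × 10^-6 M) was titrated with ctDNA from 0 to 2.57 × 10^-4 M bp, excited at 384 nm, and emission recorded from 400 to 600 nm. K and n were obtained from McGhee–von Hippel fits of Scatchard data.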

Data set [19] deals with Nucleic Acid. The data set can be described thus: Binding affinity to calf thymus DNA assessed as melting temperature at 12.4 uM by thermal denaturation study. The data set is classed as nucleic-acid assay. The note with it: Bos taurus.
Data set [20] has as its system HL-60. The data set is described as follows: Induction of necrosis in human HL60 cells at 5 to 25 uM incubated for 72 hrs by AnnexinV/propidium iodide staining method. The data set is classed as functional, cell-based. Put shortly:
(§4)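 HL-60 cells (1.5 × 10^5) were exposed to compound, then stained 10 min with Annexin V-FITC in HEPES/CaCl2/NaCl binding buffer. Cells were washed, briefly stained with propidium iodide and analysed by flow cytometry for apoptotic and necrotic fractions. Mean ± SD of at least three independent experiments.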

In data set [21] the test system is HL-60. The data set can be described thus: Induction of necrosis in human HL60 cells at 5 to 25 uM incubated for 24 hrs by AnnexinV/propidium iodide staining method. It is filed as functional, cell-based. Put shortly: as §4
In data set [22] the test system is HL-60. The data set is described as follows: Induction of apoptosis in human HL60 cells at 5 to 25 uM incubated for 48 hrs by AnnexinV/propidium iodide staining method. It is filed as functional, cell-based. Put shortly:
as §2

Data set [23] deals with HL-60. The data set is described as follows: Induction of apoptosis in human HL60 cells at 5 to 25 uM incubated for 72 hrs by AnnexinV/propidium iodide staining method. It is filed as functional, cell-based. Put shortly: as §2
For data set [24], the system named is HL-60. The data set is described as follows: Induction of necrosis in human HL60 cells at 5 to 25 uM incubated for 48 hrs by AnnexinV/propidium iodide staining method. It is filed as functional, cell-based. Put shortly:
as §4

For data set [25], the system named is HL-60. The data set can be described thus: Induction of caspase-3 activation in human HL60 cells at 25 uM incubated for 72 hrs by FACS assay. It is filed as functional. Put shortly:
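HL-60 cells were treated for 72 h, washed in cold PBS, fixed and permeabilized for 20 min on ice. They were incubated with a FITC anti-active caspase-3 antibody for 30 min at RT and analysed by flow cytometry. Results are the percentage of positively stained cells; mean ± SD, n ≥ 3.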
A general note: In flow cytometry, cells or beads pass a laser one at a time.

Data set [26] has as its system HL-60. The data set can be described thus: Induction of caspase-3 activation in human HL60 cells at 5 to 25 uM incubated for 24 to 72 hrs by FACS assay. The data set is classed as functional, cell-based. Put shortly:
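HL-60 cells (RPMI with 10% heat-inactivated FCS, 37 °C, 5% CO2) were seeded in dishes and treated 24, 48 or 72 h. Cells were fixed and permeabilized 20 min on ice, then stained 30 min at RT with FITC anti-active caspase-3 antibody. Read-out was the percentage of positive cells by flow cytometry. Mean ± SD of at least three independent experiments; ANOVA with Tukey.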

The test system of data set [27] is Nucleic Acid. The data set can be described thus: Binding affinity to calf thymus DNA assessed as hypochromacity at 12.8 uM by UV-visible absorption spectroscopy. The following applies: Bos taurus.

As a reminder, the Tm is the temperature at the midpoint of the melting transition. Consider `CCCCCNC(=N)Nc1ccc2cc3ccc(NC(=N)NCCCCC)cc3nc2c1.Cl.Cl.O`, for which the Drug uptake entry in [1] and in data set [2] was “Active” in each case. Moreover, the outcome in data set [3], in data set [15], in data set [20], in [21], in data set [22] and in data set [23] was inactive. Moreover, the outcome in data set [24] and in data set [26] was inactive. Also, the Activity in data set [4] was 48.67%; in data set [5], 54.4%; in data set [6] it was 83.3%; in data set [7], 77.14%; in [8], 67.98%; in data set [9] it was 81.9%. The Activity in [10] is 75.2%; in data set [11], 78.32%; in data set [12], 76.19%; in [25], 46.8%; in [27], 31%. Further, the outcome in data set [13], in data set [16] and in [17] was Active. For the same compound, the “Topoisomerase 1 inhibition (active/inactive)” value in [14] is “Active”. This compound came in with a K in data set [18] of 2.36 ×10⁵ /M. Further, the Tm in [19] came out at 88 °C.

As to `CCCCNC(=N)Nc1ccc2cc3ccc(NC(=N)NCCCC)cc3nc2c1`, the outcome in data set [13], in [15], in data set [16] and in data set [17] was Active. In addition, in data set [14], the “Topoisomerase 1 inhibition (active/inactive)” value was “Active”. Also, in data set [18], the K is 4.25 ×10⁵ /M. For the same compound, the Tm in [19] amounted to 86 °C. The Activity in data set [27] turned out to be 17%.

Regarding `CCCNC(=N)Nc1ccc2cc3ccc(NC(=N)NCCC)cc3nc2c1`, the outcome in [13], in data set [15], in data set [16] and in data set [17] was Active. The “Topoisomerase 1 inhibition (active/inactive)” value in data set [14] was “Active”. The compound also registered a K in [18] of 5.01 ×10⁵ /M. Moreover, in data set [19], the Tm came out at 85 °C. Also, the Activity in data set [27] turned out to be 32%.
